The record followed here is ChEMBL document CHEMBL1221380, “Structure-activity relationships of mononuclear metal-thiosemicarbazone complexes endowed with potent antiplasmodial and antiamoebic activities” (Bioorg Med Chem, 2010).

The test system of one test is Plasmodium falciparum. Nature of the test: Antiplasmodial activity against Plasmodium falciparum W2 after 24 hrs by [3H]hypoxanthine incorporation assay. It is filed as functional, organism-based. An outline of the steps: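 Chloroquine-resistant, mefloquine-sensitive W2 clone grown in human O+ erythrocytes in RPMI 1640 with 10% human plasma; 1–2% parasitemia, 2.5% hematocrit. Five concentrations in 4% DMSO in hypoxanthine-free RPMI, 24 h. [3H]-hypoxanthine uptake vs untreated wells; IC50 from triplicates, mefloquine standard.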

The test system of the next test is Entamoeba histolytica. Briefly: Antiamoebic activity against Entamoeba histolytica HM1:IMSS after 72 hrs by microplate method. Format: functional, organism-based. The following applies: HM-1:IMSS. The method, boiled down: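 Trophozoites grown in TYI-S-33 medium; samples dissolved in DMSO then medium to 1 mg/mL, diluted to 0.1 mg/mL, twofold serial dilutions in plate; final DMSO ≤0.1%. 10^5 organisms/mL added, plate gassed with nitrogen 10 min, 37 °C for 72 h. OD at 490 nm; % inhibition vs log dose, linear regression for IC50. Triplicates, repeated thrice; metronidazole standard.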

Test [1] in a line: Cytotoxicity against BALB/c mouse splenocyte by [3H]thymidine incorporation assay. It is filed as cell-based. The method, boiled down: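 Splenocytes (5 × 10^6 per well) in DMEM with 10% FCS and 50 µg/mL gentamycin; tested at 1.1, 3.3, 11, 33 and 100 µg/mL in triplicate with 3H-thymidine (1 µCi per well), 24 h, 37 °C, 5% CO2. Value is highest non-cytotoxic concentration, i.e. reducing incorporation by under 10% versus untreated.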
(In general: Dividing cells build labelled thymidine or BrdU into new DNA.)

A short description of test [2]: Inhibition of beta-hematin formation after 18 hrs by microtiter plate assay. Format: functional.

What is called IC50 is the concentration needed to halve the response being measured. For `S=C(N/N=C/c1ccco1)N1CCCCCC1`, the IC50 came out at 35.8 µM with Plasmodium falciparum and 12.1 µM with Entamoeba histolytica. The compound further registered a highest non-cytotoxic concentration in test [1] of over 100 µg/mL.

Regarding `S=C(N/N=C/c1ccco1)NC1CCCCC1`, the IC50 in the test with Plasmodium falciparum is 20.3 µM; with Entamoeba histolytica, 10.1 µM. Moreover, the highest non-cytotoxic concentration in test [1] was determined as 33 µg/mL.

As to `CC1CCN(C(=S)N/N=C/c2ccco2)CC1`, the concentration for half-maximal inhibition (IC50) with Plasmodium falciparum was 36.2 µM; in the test on Entamoeba histolytica, 8.02 µM. In addition, the highest non-cytotoxic concentration in test [1] was 100 µg/mL.

Take `CN(C(=S)N/N=C/c1ccco1)C1CCCCC1`: the figures for the IC50 in the test with Plasmodium falciparum and in the test with Entamoeba histolytica were 21.8 µM and 9.07 µM, respectively. In addition, the highest non-cytotoxic concentration in test [1] is over 100 µg/mL.

`CCN(CC)CCCC(C)Nc1ccnc2cc(Cl)ccc12.O=P(O)(O)O.O=P(O)(O)O` (centres undefined) [CHLOROQUINE PHOSPHATE] yielded an IC50 in test [2] of 1.3 µg/mL.

In the case of `OC(c1cc(C(F)(F)F)nc2c(C(F)(F)F)cccc12)C1CCCCN1` (centres undefined) [MEFLOQUINE], in the test on Plasmodium falciparum, the IC50 was 0.039 µM.
